NPR2 activator: GC-B (human) receptor activation; 370,000 compounds, 0.11% hits; AID 1920062; P20594; activation, % at 10 µM; HEK293-GC-B cells, CNP EC30, cGMP TR-FRET; 0% at EC30 CNP, 100% saturating CNP;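 active = activation at 10 µM reaching about 35% in either raw or pattern-adjusted values, limit read from the data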
ARFGAP1 inh: inhibits rat ARF GTPase activating protein 1; Q62848; Arfgap1-stimulated ARF1 GTP hydrolysis, GDP FP detection; inhibition, % at 16.5 µM; 360,000 compounds, 0.26% hits; AID 651572;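 active = inhibition above a per-plate limit, mean inhibition of low control wells plus 3 SD, cut at about 25% in these data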
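Material: rat Arfgap1 GAP domain (His6, aa 1-136), purified enzyme. Also added: human ARF1(Δ1-17)-GTP substrate. Compound dosing: 16.5 µM single point, 1.26% DMSO. Timing: enzyme reaction 120 min at 25 °C after 20 min preincubation. Signal: GDP detection by fluorescence polarization. Read-out basis: percent inhibition of GAP-stimulated GDP formation, scaled between DMSO and no-Arfgap1 medians.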
GC-A act: GC-A (human) enzyme activation; AID 1671463; HEK293 GC-A cells, cGMP TR-FRET, EC30 ANP; 0% at EC30 ANP, 100% saturating ANP; 370,000 compounds, 0.14% hits; activation, % at 10 µM; in the data active = activation above about 40%
HCV core dimer: HCV core protein dimerization inhibition; TR-FRET GST/Flag-core106 dimerization, 1536-well; inhibition, % at 5 µM; 300,000 compounds, 0.33% hits; AID 1899;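 active = inhibition above the mean of all tested compounds plus 3 SD, set per screening campaign, cut at about 45% in these data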
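Assay system: Tagged HCV core106 pair (GST and Flag) | Buffer or medium: KF-containing HEPES buffer, pH 7.45, DTT, CHAPS, BSA | Also added: Eu donor and XL665 acceptor anti-tag antibodies | Dosing: One concentration, 5 µM, in 0.5% DMSO | Timing: 4 h at 22.5 °C | Technique: TR-FRET 671 and 617 nm emission | Repeats: Singlicate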
ASAP1 GAP inh: ASAP1 ArfGAP inhibition | Q9ULH1 | inhibition, % at 16.5 µM | AID 624377 | ASAP1-stimulated ARF1 GTP hydrolysis, GDP FP detection | 360,000 compounds, 0.19% hits; in the data active = inhibition above about 25%
CTSL1 counter: counter-screen for PFM18AAP inhibitors: inhibitors of F. hepatica cathepsin L1; recombinant F. hepatica cathepsin L1, Z-Leu-Arg-MCA fluorescence; inhibition, % at 5.96 µM; 300,000 compounds, 0.49% hits;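 active = inhibition above the mean of all tested compounds plus 3 SD, set per screening campaign, cut at about 17% in these data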
ARFGAP1 confirm: confirmation of rat ARFGAP1 inhibitors | shares compounds with ARFGAP1 inh | ARFGAP1-stimulated ARF1 GTP hydrolysis, GDP tracer FP | inhibition, % at 16.5 µM | 890 compounds, 30% hits | AID 651608;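 active = average inhibition over triplicates above the hit cutoff set in the earlier primary screen, cut at about 25% in these data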
A number is an active result; 0 = inactive; - = not tested or not shown. Shown are actives, neighbours in structure and some others; about 1.2% of the full set was active somewhere.

SMILES | NPR2 activator | ARFGAP1 inh | GC-A act | HCV core dimer | ASAP1 GAP inh | CTSL1 counter | ARFGAP1 confirm
CC(C)c1cccc(OCC(=O)Nc2ccc(S(=O)(=O)Nc3ccccn3)cc2)c1 | 0 | 0 | 0 | 0 | 0 | 0 | -
NC(=O)c1ccc(NCC2CCCO2)c([N+](=O)[O-])c1 (stereo not given) | 0 | 0 | 0 | 0 | 0 | 0 | -
Cc1ccc2sc(-c3ccc(NC(=O)c4cc(-n5cnnc5)ccc4Cl)cc3)nc2c1 | 0 | 27.7 | 0 | 0 | 0 | 0 | 0
COc1ccc(CC(=O)NNC(=O)CSc2nnc(C)n2-c2ccccc2)cc1 | 0 | 0 | 0 | 0 | 0 | 0 | -
O=C(Cc1c[nH]c2ccccc12)Nc1ccc(Nc2cccnc2)c(-c2cc(F)cc(F)c2)c1 | 0 | 25.1 | 0 | - | 0 | - | 0
Cc1ccc(C(=O)N2CCOCC2)cc1S(=O)(=O)Nc1cccc(C)c1C | 0 | 0 | 0 | 0 | 0 | 0 | -
CCSc1nnc(NC(NC(=O)c2ccco2)(C(F)(F)F)C(F)(F)F)s1 | 0 | 0 | 0 | 0 | 0 | 0 | -
Cc1ccc(/C=C(\CCC(=O)O)c2nc3ccccc3s2)cc1[N+](=O)[O-] | 0 | 31.5 | 0 | 0 | 0 | 0 | 39.2
O=C(CSc1nc2c(c(=O)n1-c1ccc(Br)cc1)SCC2)NCc1ccco1 | - | 29 | - | 0 | 0 | 0 | 0
Cc1nn(-c2ccccc2)c(C)c1C(=O)OCC(O)=C(C#N)c1nc2ccccc2[nH]1 | 0 | 0 | 0 | - | 0 | - | -
COc1ccc(S(=O)(=O)N2CCN(Cc3cc(OC)c(OC)cc3OC)CC2)cc1 | 0 | 27.2 | 0 | 0 | 0 | 0 | 0
O=C(NNC(=S)NC(=O)C12CC3CC(CC(C3)C1)C2)c1ccncc1 | 0 | 37 | 0 | 0 | 0 | 0 | 0
CC1=CC(=O)C(C2CCCCC2)=C/C1=N\OS(=O)(=O)c1ccccc1 | 0 | - | 0 | - | - | - | -
COc1cccc(Nc2nc(-c3sc(NC(=O)c4ccccc4)nc3C)cs2)c1 | 0 | 26 | 0 | 0 | 0 | 0 | 0
CNC(=O)CSc1nnc(-c2ccco2)n1-c1ccccc1 | 0 | 0 | 0 | 0 | 0 | 0 | -
CCCOc1ccc(C(=O)N/N=C/c2c[nH]c3ccc(Br)cc23)cc1 | 0 | 25 | 0 | 0 | 0 | 0 | 0
N#Cc1c(NC(=O)C2CC(c3c(F)cccc3Cl)=NO2)sc2c1CCC2 (stereo not given) | 0 | 35.1 | 0 | 0 | 0 | 0 | 55.9
O=C(NC(NNc1ccc([N+](=O)[O-])cc1)(C(F)(F)F)C(F)(F)F)c1ccc(F)cc1 | 0 | 0 | 0 | 0 | 0 | 0 | -
O=Cc1ccc(-c2cccs2)s1 | 0 | 0 | 0 | - | 0 | - | -
C=CCNc1nc(NCCOC)c2sc(-c3ccccc3)cc2n1 | 0 | 28 | 0 | - | 0 | - | 40
Cc1ccc(CNC(=O)Cn2c(=O)c3sccc3n(Cc3ccc([N+](=O)[O-])cc3)c2=O)cc1 | 0 | 36.3 | 0 | 0 | 0 | 0 | 55.4
O=C(OCC(=O)N1CCN(C(=O)c2ccco2)CC1)c1cc(-c2ccc(Cl)c(Cl)c2Cl)nc2ccccc12 | 0 | 36.5 | 0 | 0 | 0 | 0 | 44.7
CC(=O)N1CCN(S(=O)(=O)c2cccc(C(=O)NCc3ccc(F)cc3)c2)CC1 | 0 | 0 | 0 | - | 0 | - | -
Cc1cc(N2CCN(C)CC2)nc2ccc(NC(=O)c3ccc4c(c3)OCO4)cc12 | 0 | 0 | 0 | 0 | 0 | 0 | -
CCOC(=O)C1CCCc2c1[nH]c1ccc(Cl)cc21 (stereo not given) | 0 | 0 | 0 | 0 | 0 | 0 | -
SMILES | NPR2 activator | ARFGAP1 inh | GC-A act | HCV core dimer | ASAP1 GAP inh | CTSL1 counter | ARFGAP1 confirm
O=C(NCc1ccccc1)c1cc(C2CCCCN2C(=O)OCCF)on1 (stereo not given) | 0 | 24.8 | 0 | - | 0 | - | 0
CCOc1ccc(/C=N/NC(=O)c2cc3c(OC)cc(OC)cc3[nH]2)cc1OC | 0 | 26 | 0 | 0 | 0 | 0 | 47
Brc1ccc2nc(-c3ccc(CN4CCC5(CC4)CNc4ccccc45)cc3)c(-c3ccccc3)nc2c1 | 0 | 25.6 | 0 | - | 0 | - | 0
Oc1ccc(/C=N/Nc2cccc3cccnc23)c(O)c1 | 0 | 50.6 | 0 | 0 | 0 | 0 | 0
O=[N+]([O-])c1cc(-c2ccc(C(=S)N3CCOCC3)o2)ccc1Cl | 0 | 0 | 0 | 0 | 0 | 0 | -
Cc1cccc(OCC(=O)N/N=C\c2cc3c(cc2[N+](=O)[O-])OCO3)c1C | 0 | 0 | 0 | 0 | 0 | 0 | -

Screening results from PubChem BioAssay.
